Measurements: publication PMC6130797 (ACS Omega, 2018)
Where “and” joins values, the source holds several entries; their conditions need not be identical. Identical values can stand only once. Entries after “also recorded” stand apart in the source; their conditions may differ. Like-named read-outs stand apart in the source and are kept apart here.

Assays:
gpH2R [1] = biological target: T1, gpH2R (Cavia porcellus, UniProt P47747); test: biochemical; format: biochemical, guinea pig
Target sequence in this assay (P47747 whole entry): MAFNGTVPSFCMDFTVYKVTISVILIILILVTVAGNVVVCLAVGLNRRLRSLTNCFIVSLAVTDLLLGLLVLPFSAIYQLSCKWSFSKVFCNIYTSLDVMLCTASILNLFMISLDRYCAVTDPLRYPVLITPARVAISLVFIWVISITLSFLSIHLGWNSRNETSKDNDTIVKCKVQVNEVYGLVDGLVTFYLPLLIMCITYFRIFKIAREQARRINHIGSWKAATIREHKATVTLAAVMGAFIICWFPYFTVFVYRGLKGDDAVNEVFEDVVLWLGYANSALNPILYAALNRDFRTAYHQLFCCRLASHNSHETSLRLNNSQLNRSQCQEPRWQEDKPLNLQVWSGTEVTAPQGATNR
Target sequence in this assay (P63092 1-380 isoform P63092-2 partner): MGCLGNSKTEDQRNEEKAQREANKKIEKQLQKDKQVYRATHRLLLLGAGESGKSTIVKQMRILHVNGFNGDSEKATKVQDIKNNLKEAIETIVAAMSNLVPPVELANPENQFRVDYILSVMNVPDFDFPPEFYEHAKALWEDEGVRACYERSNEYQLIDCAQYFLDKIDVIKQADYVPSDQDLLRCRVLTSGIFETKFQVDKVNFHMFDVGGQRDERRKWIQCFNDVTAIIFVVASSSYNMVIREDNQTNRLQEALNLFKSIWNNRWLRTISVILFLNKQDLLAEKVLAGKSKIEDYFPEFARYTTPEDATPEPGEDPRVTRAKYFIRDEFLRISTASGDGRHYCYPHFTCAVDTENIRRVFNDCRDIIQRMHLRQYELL

gpH2R [2] = biological target: T1, gpH2R; design: species or system guinea pig
Target sequence in this assay (P47747 whole entry): as the sequence (P47747 whole entry) above

hH4R [3] = biological target: T2, hH4R (Homo sapiens, UniProt Q9H3N8); test: [35S]GTPγS binding assay, Sf9 cell membranes; format: biochemical
rH2R = rH2R (Rattus norvegicus, UniProt P25102); test: [35S]GTPγS binding assay, Sf9 cell membranes; format: biochemical
Sequence of rH2R (P25102 whole entry): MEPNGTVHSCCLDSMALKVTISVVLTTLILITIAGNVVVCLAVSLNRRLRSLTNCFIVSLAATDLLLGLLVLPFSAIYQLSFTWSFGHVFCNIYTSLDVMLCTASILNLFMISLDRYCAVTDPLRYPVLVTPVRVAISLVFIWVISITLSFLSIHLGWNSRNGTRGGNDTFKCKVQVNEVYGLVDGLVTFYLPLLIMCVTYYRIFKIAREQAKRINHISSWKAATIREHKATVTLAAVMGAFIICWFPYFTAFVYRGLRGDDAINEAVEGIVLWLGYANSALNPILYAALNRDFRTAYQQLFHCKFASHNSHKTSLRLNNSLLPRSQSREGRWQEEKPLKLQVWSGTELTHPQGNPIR
Sequence of rH2R (P63092 1-380 isoform P63092-2 partner): as the sequence (P63092 1-380 isoform P63092-2 partner) above

hH2R [4] = biological target: T3, hH2R (Homo sapiens, UniProt P25021); test: [35S]GTPγS binding assay, Sf9 cell membranes; format: biochemical
T3 sequence (P25021 whole entry): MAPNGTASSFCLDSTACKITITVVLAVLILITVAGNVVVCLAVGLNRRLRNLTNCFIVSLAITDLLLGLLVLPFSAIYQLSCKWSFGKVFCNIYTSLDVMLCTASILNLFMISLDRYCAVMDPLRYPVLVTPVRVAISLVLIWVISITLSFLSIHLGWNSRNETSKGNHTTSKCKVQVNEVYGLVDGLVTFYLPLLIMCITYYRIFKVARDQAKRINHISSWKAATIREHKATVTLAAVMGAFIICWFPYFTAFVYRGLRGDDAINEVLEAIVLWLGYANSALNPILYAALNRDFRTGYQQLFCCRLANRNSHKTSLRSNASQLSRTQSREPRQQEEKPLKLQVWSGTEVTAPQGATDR
T3 sequence (P63092 1-380 isoform P63092-2 partner): as the sequence (P63092 1-380 isoform P63092-2 partner) above

gpH1R = gpH1R (Cavia porcellus, UniProt P31389); test: Histamine H1 receptor assay on isolated guinea pig ileum
Sequence of gpH1R (P31389 whole entry): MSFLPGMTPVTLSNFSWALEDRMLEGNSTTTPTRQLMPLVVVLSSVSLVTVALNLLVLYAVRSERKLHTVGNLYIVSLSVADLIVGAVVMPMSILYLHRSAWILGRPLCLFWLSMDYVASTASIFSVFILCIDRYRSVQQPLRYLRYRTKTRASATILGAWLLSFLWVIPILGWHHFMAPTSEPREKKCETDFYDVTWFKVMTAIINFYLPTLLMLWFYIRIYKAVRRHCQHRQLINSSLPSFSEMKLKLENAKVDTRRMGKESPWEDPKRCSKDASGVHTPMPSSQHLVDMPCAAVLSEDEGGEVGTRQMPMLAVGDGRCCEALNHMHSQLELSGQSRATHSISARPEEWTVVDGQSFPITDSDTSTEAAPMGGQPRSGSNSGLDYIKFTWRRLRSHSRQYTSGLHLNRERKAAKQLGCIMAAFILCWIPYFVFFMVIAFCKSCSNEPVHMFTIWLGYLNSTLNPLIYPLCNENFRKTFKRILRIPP

hH2R [5] = biological target: T3, hH2R; format: binding; conditions: for difference in pKi (H2R) over pKi (H1,3,4R): hH2R selectivity from radioligand binding
hH3R [6] = biological target: T4, hH3R (Homo sapiens, UniProt Q9Y5N1); test: [35S]GTPγS binding assay, Sf9 cell membranes; format: biochemical
T4 sequence (Q9Y5N1 whole entry): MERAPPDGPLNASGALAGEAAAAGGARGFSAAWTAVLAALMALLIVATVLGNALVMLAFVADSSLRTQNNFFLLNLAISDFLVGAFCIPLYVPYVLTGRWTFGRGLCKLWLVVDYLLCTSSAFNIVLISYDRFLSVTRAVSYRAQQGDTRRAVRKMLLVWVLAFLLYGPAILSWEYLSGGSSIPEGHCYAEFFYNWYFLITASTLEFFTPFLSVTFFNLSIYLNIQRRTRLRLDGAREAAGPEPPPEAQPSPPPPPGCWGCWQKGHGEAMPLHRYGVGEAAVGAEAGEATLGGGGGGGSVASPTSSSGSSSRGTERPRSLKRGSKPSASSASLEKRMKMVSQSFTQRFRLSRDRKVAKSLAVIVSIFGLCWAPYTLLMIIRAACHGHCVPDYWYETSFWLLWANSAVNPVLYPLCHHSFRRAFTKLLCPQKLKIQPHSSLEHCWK

hH3R [7] = biological target: T4, hH3R; test: Radioligand competition binding with [3H]Nα-methylhistamine, Sf9 cell membranes
hH4R [8] = biological target: T2, hH4R; test: Radioligand competition binding with [3H]histamine, Sf9 cell membranes
hH1R = hH1R (Homo sapiens, UniProt P35367); test: biochemical; format: binding
Sequence of hH1R (P35367 whole entry): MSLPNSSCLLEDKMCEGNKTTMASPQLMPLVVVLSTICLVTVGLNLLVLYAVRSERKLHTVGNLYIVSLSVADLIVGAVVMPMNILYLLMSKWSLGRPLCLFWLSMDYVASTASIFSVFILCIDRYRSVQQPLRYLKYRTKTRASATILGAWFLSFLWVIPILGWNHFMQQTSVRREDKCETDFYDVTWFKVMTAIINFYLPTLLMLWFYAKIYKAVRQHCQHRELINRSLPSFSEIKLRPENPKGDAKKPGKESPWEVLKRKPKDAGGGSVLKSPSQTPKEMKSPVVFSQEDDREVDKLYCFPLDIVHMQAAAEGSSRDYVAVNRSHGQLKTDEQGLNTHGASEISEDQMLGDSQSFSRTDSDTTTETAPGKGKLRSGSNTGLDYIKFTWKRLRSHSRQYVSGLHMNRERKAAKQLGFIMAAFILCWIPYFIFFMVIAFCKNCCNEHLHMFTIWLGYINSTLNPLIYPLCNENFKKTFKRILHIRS

[9] = Chemical stability in binding buffer, RP-HPLC analysis; format: physicochemical; conditions: binding buffer pH 7.4, 100 μM, room temperature, 12 months
Procedure, shortened: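 Test compounds (dimeric bisalkylguanidines) were held at 100 μM in binding buffer (12.5 mM MgCl2, 1 mM EDTA, 75 mM Tris/HCl, pH 7.4) at room temperature for 12 months.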

[10] = maximal response relative to histamine (Emax = 1.00)
[11] = hH2R pKi, [3H]tiotidine (Kd […], c = 10 nM), mean ± SEM
[12] = hH3R pKi, [3H]Nα-methylhistamine (Kd 8.6 nM, c = 3 nM), mean ± SEM

Row | SMILES | EC50 (rH2R) | EC50 (gpH2R [1]) | gpH2R Emax (gpH2R [1]) | Kb (gpH1R) | EC50 (gpH2R [2]) | gpH2R Emax (gpH2R [2]) | Ki (hH2R [5]; Ki hH2R, bound stated) | Ki (hH2R [5]; [11]) | Kb (hH4R [3]) | hH4R Emax (hH4R [3]) | Kb (hH3R [6]) | hH3R Emax (hH3R [6]) | Ki (hH3R [7]; Ki hH3R, bound stated) | Ki (hH3R [7]; [12]) | rH2R Emax (rH2R) | Ki (hH4R [8]; Ki hH4R, bound stated) | Ki (hH4R [8]; hH4R pKi) | Ki (hH1R; hH1R pKi) | EC50 (hH2R [4]) | hH2R Emax (hH2R [4]) | other results
1 | NCCc1c[nH]cn1 [Compound 1, histamine, reference compound] | 1.07 µM |  |  |  |  |  |  |  |  |  |  |  |  |  |  |  |  |  |  |  | gpH2R Emax (gpH2R [1]; [10]): 1.00; gpH2R Emax (gpH2R [2]; guinea pig right atrium, relative to maximal increase in heart rate induced by histamine (Emax = 1.00)): 1.00; hH4R Emax (hH4R [3]; [10]): 1.00; rH2R Emax (rH2R; [10]): 1.00; hH2R Emax (hH2R [4]; [10]): 1.00
2 | Cc1nc(N)sc1CCCNC(=N)NCCCCCCCCNC(=N)NCCCc1sc(N)nc1C [Compound 58, 1,1′-(Octane-1,8-diyl)bis{3-[3-(2-amino-4-methylthiazol-5-yl)propyl]guanidine}] | 0.148 µM | 0.0525 µM | 0.97 ± 0.06 |  |  | 0.78 ± 0.01 | < 0.1 µM | 0.0468 µM |  | 0 |  | 0 | > 1 µM |  | 0.70 ± 0.04 | > 1 µM |  | > 3.16 µM | 0.245 µM | 0.33 ± 0.03 | difference in pKi (H2R) over pKi (H1,3,4R) (hH2R [5]): at least 1.5 log units; chemical stability [9]: excellent chemical stabilities; also recorded: no decomposition; Ki (hH1R; Ki hH1R, bound stated): > 1 µM
3 | Cc1nc(N)sc1CCCNC(=N)NCCCCCCCCNC(=N)NCCCc1cnc(N)s1 [Compound 63, 1-[3-(2-Amino-4-methylthiazol-5-yl)propyl]-3-{8-[3-(3-(2-aminothiazol-5-yl)propyl)guanidino]octyl}guanidine] | 0.141 µM | 0.0468 µM | 1.02 and 1.02 ± 0.04 | 1 µM | 0.00275 µM | 0.88 ± 0.03 |  | 0.123 µM | 186 µM | 0 | 21.4 µM | 0 |  | 3.98 µM | 0.87 ± 0.02 |  | 7.24 µM | > 3.16 µM | 0.251 µM | 0.47 ± 0.03 | Emax (gpH2R [2]): 88%; potency relative to histamine (gpH2R [2]; gpH2R, atrium): 250 times; difference in pKi (H2R) over pKi (H1,3,4R) (hH2R [5]): at least 1.5 log units

Now from value to molecule, other results behind:

Row | EC50 (rH2R) | EC50 (gpH2R [1]) | gpH2R Emax (gpH2R [1]) | Kb (gpH1R) | EC50 (gpH2R [2]) | gpH2R Emax (gpH2R [2]) | Ki (hH2R [5]; Ki hH2R, bound stated) | Ki (hH2R [5]; [11]) | Kb (hH4R [3]) | hH4R Emax (hH4R [3]) | Kb (hH3R [6]) | hH3R Emax (hH3R [6]) | Ki (hH3R [7]; Ki hH3R, bound stated) | Ki (hH3R [7]; [12]) | rH2R Emax (rH2R) | Ki (hH4R [8]; Ki hH4R, bound stated) | Ki (hH4R [8]; hH4R pKi) | Ki (hH1R; hH1R pKi) | EC50 (hH2R [4]) | hH2R Emax (hH2R [4]) | SMILES | other results
4 | 0.0661 µM | 0.0251 µM | 0.95 and 0.95 ± 0.05 | 1.7 µM | 0.0105 µM | 0.91 and 0.91 ± 0.05 | < 0.1 µM | 0.0891 µM | 407 µM | 0 | 0.135 µM | 0 | < 0.1 µM | 0.0302 µM | 0.80 ± 0.01 | < 0.1 µM | 0.0871 µM | 3.16 µM | 0.166 µM | 0.50 ± 0.03 | N=C(NCCCCCCCCNC(=N)NCCCc1c[nH]cn1)NCCCc1c[nH]cn1 [Compound 5, 1,1′-(Octane-1,8-diyl)bis{3-[3-(1H-imidazol-4-yl)propyl]guanidine}] | Ki (hH1R; Ki hH1R, bound stated): > 1 µM
5 | 0.0245 µM | 0.0295 µM | 0.89 ± 0.07 | 0.123 µM | 0.00776 µM | 0.63 and 0.63 ± 0.03 |  | 0.0389 µM | 324 µM | 0 | 0.0468 µM | 0 |  | 0.0162 µM | 0.80 and 0.80 ± 0.03 |  | 0.02 µM | 0.355 µM | 0.0537 µM | 0.52 ± 0.03 | N=C(NCCCCCCCCCCCCNC(=N)NCCCc1c[nH]cn1)NCCCc1c[nH]cn1 [Compound 57, 1,1′-(Dodecane-1,12-diyl)bis{3-[3-(1H-imidazol-4-yl)propyl]guanidine}] | gpH1R pA2 (gpH1R; guinea pig ileum, antagonism of histamine-induced contraction): 6.91; chemical stability [9]: excellent chemical stabilities; also recorded: no decomposition
